Test results taken from ChEMBL document CHEMBL1681687, “Discovery of muscarinic acetylcholine receptor antagonist and beta 2 adrenoceptor agonist (MABA) dual pharmacology molecules” (Bioorg Med Chem Lett, 2011).

Legend:
[1] = target: Muscarinic acetylcholine receptor M3 (Homo sapiens, UniProt P20309); assay: Displacement of [3H]-N-methyl-scopolamine from human muscarinic M3 receptor after 6 hrs by cell based assay
Summary of the method: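 Human M3 receptor-expressing cell membranes incubated up to 6 h at 37 °C with 1 nM [3H]N-methyl-scopolamine and serial dilutions of compound. Buffer 10 mM Hepes, 100 mM NaCl, 10 mM MgCl2, pH 7.4 at 37 °C. IC50 from displacement converted to Ki by Cheng–Prusoff.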

[2] = target: T1, Beta-2 adrenergic receptor (Homo sapiens, UniProt P07550); assay: Displacement of [3H]-dihydroalprenolol from human beta2-adrenoceptor expressed in HEK cells after 4 hrs; type: cell-based, HEK293
[3] = target: T1, Beta-2 adrenergic receptor; assay: Agonist activity at human beta2-adrenoceptor expressed in HEK cells assessed as increase of cAMP level after 10 mins by radioimmunoassay; type: functional, cell-based, HEK293

Sequence of Muscarinic acetylcholine receptor M3 (P20309 whole entry): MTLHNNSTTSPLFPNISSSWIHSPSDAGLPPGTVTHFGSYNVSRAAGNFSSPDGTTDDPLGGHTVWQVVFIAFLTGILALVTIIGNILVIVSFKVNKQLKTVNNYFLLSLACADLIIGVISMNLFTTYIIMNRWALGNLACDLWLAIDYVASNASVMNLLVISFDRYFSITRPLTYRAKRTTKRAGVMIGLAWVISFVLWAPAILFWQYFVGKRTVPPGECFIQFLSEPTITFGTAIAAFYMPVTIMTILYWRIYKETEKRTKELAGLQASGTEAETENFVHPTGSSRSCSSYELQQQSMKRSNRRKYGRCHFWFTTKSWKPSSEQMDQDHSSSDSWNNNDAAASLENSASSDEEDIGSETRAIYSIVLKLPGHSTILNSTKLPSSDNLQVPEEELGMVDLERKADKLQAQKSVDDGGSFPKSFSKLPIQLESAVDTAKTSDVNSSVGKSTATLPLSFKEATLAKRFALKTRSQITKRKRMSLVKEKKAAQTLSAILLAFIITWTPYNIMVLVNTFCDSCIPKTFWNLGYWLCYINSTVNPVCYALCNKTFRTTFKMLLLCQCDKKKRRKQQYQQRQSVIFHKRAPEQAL
T1 sequence (P07550 whole entry): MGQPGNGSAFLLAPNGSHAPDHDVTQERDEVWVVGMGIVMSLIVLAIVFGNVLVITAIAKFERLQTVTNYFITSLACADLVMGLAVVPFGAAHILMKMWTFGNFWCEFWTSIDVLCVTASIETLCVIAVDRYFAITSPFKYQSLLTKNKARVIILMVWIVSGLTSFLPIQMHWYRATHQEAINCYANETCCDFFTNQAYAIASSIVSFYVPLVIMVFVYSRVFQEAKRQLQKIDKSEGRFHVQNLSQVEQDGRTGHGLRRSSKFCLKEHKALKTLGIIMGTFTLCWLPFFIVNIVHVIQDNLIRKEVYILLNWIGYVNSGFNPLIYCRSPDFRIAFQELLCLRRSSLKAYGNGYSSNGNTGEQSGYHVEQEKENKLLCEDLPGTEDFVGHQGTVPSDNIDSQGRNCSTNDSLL

Structure (SMILES) | Ki [1] [nM] | Ki [2] [nM] | EC50 [3] [nM]
CCCCCCCN1CCC(OC(=O)Nc2ccccc2-c2ccccc2)CC1 | 5.1 |  | 
CN1CCC(OC(=O)Nc2ccccc2-c2ccccc2)CC1 | 22 |  | 
NCCCCN1CCC(OC(=O)Nc2ccccc2-c2ccccc2)CC1 | 84 |  | 
CCN1CCC(OC(=O)Nc2ccccc2-c2ccccc2)CC1 | 55 |  | 
CCCCCCCCN1CCC(OC(=O)Nc2ccccc2-c2ccccc2)CC1 | 7 |  | 
CCCCCCCCCN1CCC(OC(=O)Nc2ccccc2-c2ccccc2)CC1 | 9.5 |  | 
NCCCN1CCC(OC(=O)Nc2ccccc2-c2ccccc2)CC1 | 67 |  | 
NCCCCCCN1CCC(OC(=O)Nc2ccccc2-c2ccccc2)CC1 | 19 |  | 
NC(=O)C(c1ccccc1)(c1ccccc1)[C@@H]1CCN(CCCCCCCCCNCC(O)c2ccc(O)c3[nH]c(=O)ccc23)C1 (stereo not given in full) | 32 | 60 | 3.3
CCCCCCCCCCCN1CCC(OC(=O)Nc2ccccc2-c2ccccc2)CC1 | 48 |  | 
O=C(Nc1ccccc1-c1ccccc1)NC1CCN(CCCCCCCCCNCC(O)c2ccc(O)c3[nH]c(=O)ccc23)CC1 (stereo not given) | 7.5 | 115 | 8.4
O=C(Nc1ccccc1-c1ccccc1)O[C@H]1C[N+]2(CCCCCCCCCNCC(O)c3ccc(O)c4[nH]c(=O)ccc34)CCC1CC2 (stereo not given in full) | 140 | 123 | 8.9
CCCCCCCCCCN1CCC(OC(=O)Nc2ccccc2-c2ccccc2)CC1 | 25 |  | 
CCCN1CCC(OC(=O)Nc2ccccc2-c2ccccc2)CC1 | 77 |  | 
CCCCN1CCC(OC(=O)Nc2ccccc2-c2ccccc2)CC1 | 17 |  | 
O=C(Nc1ccccc1-c1ccccc1)OC1CCN(CCCNC[C@H](O)c2ccc(O)c3[nH]c(=O)ccc23)CC1 | 28 | 19 | 1.3
C[N+]1(CCCCCCCCCNC[C@H](O)c2ccc(O)c3[nH]c(=O)ccc23)[C@@H]2C[C@H](OC(=O)C(O)(c3cccs3)c3cccs3)C[C@@H]1[C@H]1O[C@H]12 (stereo not given in full) | 4.6 | 36 | 0.9
NCCN1CCC(OC(=O)Nc2ccccc2-c2ccccc2)CC1 | 50 |  | 
NCCCCCN1CCC(OC(=O)Nc2ccccc2-c2ccccc2)CC1 | 98 |  | 
O=C(Nc1ccccc1-c1ccccc1)OC1CCNCC1 | 46 |  | 
CCCCCN1CCC(OC(=O)Nc2ccccc2-c2ccccc2)CC1 | 14 |  | 

Further compounds by falling Ki [1], results first:

Ki [1] [nM] | Ki [2] [nM] | EC50 [3] [nM] | Structure (SMILES)
4.8 |  |  | CCCCCCN1CCC(OC(=O)Nc2ccccc2-c2ccccc2)CC1
2.6 |  |  | NCCCCCCCCCCCCN1CCC(OC(=O)Nc2ccccc2-c2ccccc2)CC1
2.5 |  |  | NCCCCCCCCCCCN1CCC(OC(=O)Nc2ccccc2-c2ccccc2)CC1
1.8 |  |  | NCCCCCCCCN1CCC(OC(=O)Nc2ccccc2-c2ccccc2)CC1
1.6 |  |  | NCCCCCCCCCCN1CCC(OC(=O)Nc2ccccc2-c2ccccc2)CC1
0.75 |  |  | NCCCCCCCCCN1CCC(OC(=O)Nc2ccccc2-c2ccccc2)CC1
0.74 | 10 | 1.1 | O=C(Nc1ccccc1-c1ccccc1)OC1CCN(CCCCCCCNC[C@H](O)c2ccc(O)c3[nH]c(=O)ccc23)CC1
0.53 |  |  | NCCCCCCCN1CCC(OC(=O)Nc2ccccc2-c2ccccc2)CC1
0.32 | 3.4 | 0.32 | O=C(Nc1ccccc1-c1ccccc1)OC1CCN(CCCCCCCCNC[C@H](O)c2ccc(O)c3[nH]c(=O)ccc23)CC1
0.14 | 61 | 14 | O=C(Nc1ccccc1-c1ccccc1)OC1CCN(CCCCCCCCCNC[C@H](O)c2ccc(O)c(CO)c2)CC1
0.14 | 21 | 2.6 | O=CNc1cc([C@@H](O)CNCCCCCCCCCN2CCC(OC(=O)Nc3ccccc3-c3ccccc3)CC2)ccc1O
